Data reported in paper PMC5527967 (The Prostate, 2017).
Where “and” joins values, the source holds several entries; their conditions need not be identical. Equal values may be shown once. Read-outs that look alike come from different tables or passages of the source.

Assays:
Akt pS473 in LNCaP cells = assay: Western blot of Akt pS473; assay type: cell-based; conditions: 5 μM, 4 h
[1] = tested on: Akt pS473 in LNCaP/shPIK3CB#3 cells; assay: Western blot of Akt pS473; assay type: cell-based; conditions: LNCaP/shPIK3CB#3, 5 μM, 4 h
aqueous solubility assay = assay type: physicochemical
p110α = p110α (Homo sapiens, UniProt P42336); assay: cell lysate CETSA; assay type: binding
Chain of p110α (P42336 whole entry): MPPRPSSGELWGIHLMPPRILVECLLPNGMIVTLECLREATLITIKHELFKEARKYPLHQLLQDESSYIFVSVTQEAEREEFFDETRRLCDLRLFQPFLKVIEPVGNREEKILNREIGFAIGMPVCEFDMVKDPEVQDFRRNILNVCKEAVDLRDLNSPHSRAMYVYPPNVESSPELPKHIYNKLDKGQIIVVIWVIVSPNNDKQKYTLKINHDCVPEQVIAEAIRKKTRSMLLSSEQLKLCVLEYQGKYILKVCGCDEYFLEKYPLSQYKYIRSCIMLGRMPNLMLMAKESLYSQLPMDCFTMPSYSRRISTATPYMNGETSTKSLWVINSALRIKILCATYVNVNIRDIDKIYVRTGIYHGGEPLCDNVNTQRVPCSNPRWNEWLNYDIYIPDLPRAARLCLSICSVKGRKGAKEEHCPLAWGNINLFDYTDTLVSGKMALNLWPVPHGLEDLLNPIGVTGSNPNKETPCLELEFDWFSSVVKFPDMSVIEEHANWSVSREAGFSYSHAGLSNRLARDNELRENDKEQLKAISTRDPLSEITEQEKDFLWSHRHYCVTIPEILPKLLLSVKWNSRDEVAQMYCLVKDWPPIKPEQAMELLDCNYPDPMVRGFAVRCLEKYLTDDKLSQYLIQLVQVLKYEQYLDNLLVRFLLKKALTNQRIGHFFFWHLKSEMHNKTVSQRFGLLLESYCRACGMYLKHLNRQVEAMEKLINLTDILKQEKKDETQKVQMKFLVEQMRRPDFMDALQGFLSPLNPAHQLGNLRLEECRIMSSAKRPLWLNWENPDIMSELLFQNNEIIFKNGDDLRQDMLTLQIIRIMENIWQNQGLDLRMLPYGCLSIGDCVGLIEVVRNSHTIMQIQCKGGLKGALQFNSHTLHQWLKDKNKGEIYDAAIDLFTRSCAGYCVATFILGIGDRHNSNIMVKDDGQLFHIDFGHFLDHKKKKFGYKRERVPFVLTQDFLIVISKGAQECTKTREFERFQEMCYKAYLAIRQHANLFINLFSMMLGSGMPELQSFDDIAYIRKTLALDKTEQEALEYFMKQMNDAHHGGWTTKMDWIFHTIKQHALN
Method in brief: (§1)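 Exponentially grown PC-3 cells in RIPA with protease inhibitors were put through three liquid-nitrogen freeze-thaw cycles, then ultracentrifuged 20 min at 4°C. Soluble lysate was incubated with test compound (5 μM) or DMSO for 45 min at room temperature. Aliquots were heated 3 min at 37–69°C in 4°C steps, cooled 3 min, and spun. Supernatant was Western blotted. Bands were normalized to 0–100% and fitted with a Boltzmann sigmoid. ΔTm50 is the compound-minus-solvent temperature at 50% band loss. Three experiments.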

p110β [2] = target: T1, p110β (Homo sapiens, UniProt P42338); assay: cell lysate CETSA; assay type: binding
T1 sequence (P42338 whole entry): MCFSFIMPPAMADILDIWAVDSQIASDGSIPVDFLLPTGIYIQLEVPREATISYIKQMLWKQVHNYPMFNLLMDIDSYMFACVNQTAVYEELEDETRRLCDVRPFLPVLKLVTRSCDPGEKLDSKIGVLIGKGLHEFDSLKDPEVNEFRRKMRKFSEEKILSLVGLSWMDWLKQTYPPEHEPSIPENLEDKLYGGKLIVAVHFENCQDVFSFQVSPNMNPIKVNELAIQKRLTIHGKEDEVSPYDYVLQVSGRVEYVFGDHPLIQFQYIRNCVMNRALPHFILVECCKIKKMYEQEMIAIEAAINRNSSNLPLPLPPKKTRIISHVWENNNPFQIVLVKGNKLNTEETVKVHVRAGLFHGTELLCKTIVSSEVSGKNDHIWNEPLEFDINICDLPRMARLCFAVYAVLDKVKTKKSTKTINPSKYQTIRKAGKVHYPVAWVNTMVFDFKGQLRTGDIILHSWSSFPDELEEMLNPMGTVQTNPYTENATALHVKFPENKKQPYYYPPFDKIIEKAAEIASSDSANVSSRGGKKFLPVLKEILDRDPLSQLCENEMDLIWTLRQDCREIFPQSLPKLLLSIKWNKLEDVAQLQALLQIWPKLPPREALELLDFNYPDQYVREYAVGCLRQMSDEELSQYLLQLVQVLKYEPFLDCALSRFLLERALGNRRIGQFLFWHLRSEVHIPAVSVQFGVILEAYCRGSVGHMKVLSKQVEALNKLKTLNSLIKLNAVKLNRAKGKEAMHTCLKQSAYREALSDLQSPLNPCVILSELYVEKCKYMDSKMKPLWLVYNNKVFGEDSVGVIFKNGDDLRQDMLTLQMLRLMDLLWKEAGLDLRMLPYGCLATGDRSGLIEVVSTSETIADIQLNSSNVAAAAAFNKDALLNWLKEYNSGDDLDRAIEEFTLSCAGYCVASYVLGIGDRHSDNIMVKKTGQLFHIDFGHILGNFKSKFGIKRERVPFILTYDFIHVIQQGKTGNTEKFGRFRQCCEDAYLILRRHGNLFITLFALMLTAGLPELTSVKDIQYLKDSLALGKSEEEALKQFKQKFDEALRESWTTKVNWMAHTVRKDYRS
Method in brief: as §1

p110γ = p110γ (Homo sapiens, UniProt P48736); assay: cell lysate CETSA; assay type: binding
Chain of p110γ (P48736 whole entry): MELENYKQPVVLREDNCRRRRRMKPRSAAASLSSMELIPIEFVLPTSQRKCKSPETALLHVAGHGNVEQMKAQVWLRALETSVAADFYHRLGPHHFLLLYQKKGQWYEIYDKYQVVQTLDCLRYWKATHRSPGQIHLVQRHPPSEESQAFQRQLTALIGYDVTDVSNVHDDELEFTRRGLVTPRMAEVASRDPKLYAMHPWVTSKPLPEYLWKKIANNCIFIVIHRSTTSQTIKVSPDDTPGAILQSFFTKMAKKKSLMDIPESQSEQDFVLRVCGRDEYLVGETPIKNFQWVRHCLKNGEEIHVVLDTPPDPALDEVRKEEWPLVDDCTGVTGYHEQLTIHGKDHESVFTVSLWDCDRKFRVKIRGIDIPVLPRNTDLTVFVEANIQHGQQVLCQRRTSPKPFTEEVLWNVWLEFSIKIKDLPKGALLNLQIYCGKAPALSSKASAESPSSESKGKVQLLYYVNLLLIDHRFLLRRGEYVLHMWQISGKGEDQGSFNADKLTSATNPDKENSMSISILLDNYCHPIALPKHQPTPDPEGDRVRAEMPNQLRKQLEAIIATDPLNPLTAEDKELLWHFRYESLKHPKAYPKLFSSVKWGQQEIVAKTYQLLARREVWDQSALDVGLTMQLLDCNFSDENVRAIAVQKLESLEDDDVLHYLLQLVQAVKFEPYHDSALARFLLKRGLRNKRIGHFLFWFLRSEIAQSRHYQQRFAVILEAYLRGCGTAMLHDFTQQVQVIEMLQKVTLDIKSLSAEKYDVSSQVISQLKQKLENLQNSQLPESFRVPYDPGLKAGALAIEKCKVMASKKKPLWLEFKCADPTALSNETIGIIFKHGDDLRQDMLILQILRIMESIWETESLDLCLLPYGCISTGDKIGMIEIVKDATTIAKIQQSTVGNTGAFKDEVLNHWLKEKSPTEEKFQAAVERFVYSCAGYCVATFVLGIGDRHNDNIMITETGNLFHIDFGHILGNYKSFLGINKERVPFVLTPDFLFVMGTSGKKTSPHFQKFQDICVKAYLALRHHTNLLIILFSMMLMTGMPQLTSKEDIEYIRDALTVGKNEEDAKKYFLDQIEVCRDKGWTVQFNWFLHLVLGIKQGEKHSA
Method in brief: as §1

VPS34 = VPS34 (Homo sapiens, UniProt Q8NEB9); assay: cell lysate CETSA; assay type: binding
Chain of VPS34 (Q8NEB9 whole entry): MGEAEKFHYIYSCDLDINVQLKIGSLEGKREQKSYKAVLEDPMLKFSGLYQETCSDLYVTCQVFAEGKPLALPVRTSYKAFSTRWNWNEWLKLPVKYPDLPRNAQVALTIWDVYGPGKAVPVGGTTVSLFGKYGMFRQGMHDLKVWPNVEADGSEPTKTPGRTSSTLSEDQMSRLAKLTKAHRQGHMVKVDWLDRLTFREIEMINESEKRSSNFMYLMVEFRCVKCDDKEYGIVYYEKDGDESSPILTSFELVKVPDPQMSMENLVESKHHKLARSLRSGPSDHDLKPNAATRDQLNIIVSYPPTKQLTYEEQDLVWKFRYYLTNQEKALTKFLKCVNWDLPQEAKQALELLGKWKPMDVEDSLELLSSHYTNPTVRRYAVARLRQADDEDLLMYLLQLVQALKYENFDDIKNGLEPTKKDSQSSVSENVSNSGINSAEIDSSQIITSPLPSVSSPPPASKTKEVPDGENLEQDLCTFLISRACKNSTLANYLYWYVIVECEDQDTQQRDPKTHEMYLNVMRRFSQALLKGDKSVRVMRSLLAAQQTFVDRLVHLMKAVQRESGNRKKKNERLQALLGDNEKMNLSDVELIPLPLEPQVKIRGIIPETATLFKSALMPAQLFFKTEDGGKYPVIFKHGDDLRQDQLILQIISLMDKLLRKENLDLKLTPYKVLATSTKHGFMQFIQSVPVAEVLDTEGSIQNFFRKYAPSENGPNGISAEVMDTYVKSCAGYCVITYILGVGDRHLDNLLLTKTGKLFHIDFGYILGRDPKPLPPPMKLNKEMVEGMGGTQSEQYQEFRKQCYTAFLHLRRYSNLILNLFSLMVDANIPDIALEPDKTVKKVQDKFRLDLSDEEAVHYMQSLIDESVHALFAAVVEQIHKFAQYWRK
Method in brief: as §1

Akt [3] = assay: cell lysate CETSA; assay type: binding; conditions: cell lysate (in vitro), PC-3, compound 5 μM
Method in brief: as §1

p110β [4] = target: T1, p110β; assay: whole cell CETSA; assay type: cell-based; conditions: whole cell (in vivo), PC-3
Method in brief: (§2)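 Intact PC-3 cells in regular media treated with test compound or solvent for 4 hrs, washed and collected in cold PBS. Aliquoted pellets heated 3 min at 37–69°C (4°C steps), cooled 2 min at room temperature, then iced. Lysed in RIPA by three liquid-nitrogen freeze-thaw cycles; soluble fraction Western blotted. Densities normalized 0–100%, Boltzmann sigmoid fit; ΔTm50 as compound vs solvent shift at 50% band loss.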

Akt [5] = assay: whole cell CETSA; assay type: cell-based; conditions: whole cell (in vivo), PC-3
Method in brief: as §2

C4-2B cells [6] = assay: WST-8 cell growth inhibition; assay type: cell-based; conditions: read-out: Cell Growth Inhibition EC50 (95% CI)
Method in brief: (§3)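 Cells seeded at 8,000 per well and grown 24 hrs, then exposed to increasing concentrations of test compound or solvent for 3 days. WST-8 reagent added for 2 hrs at 37°C and OD read at 450 nm. Growth inhibition taken as percentage of solvent control OD. EC50 from log concentration vs normalized response fit, variable slope. Three independent experiments.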

C4-2B/MDV-R cells [7] = assay: WST-8 cell growth inhibition; assay type: cell-based; conditions: read-out: Cell Growth Inhibition EC50 (95% CI)
Method in brief: as §3

22RV1 cells = assay: WST-8 cell growth inhibition; assay type: cell-based; conditions: read-out: Cell Growth Inhibition EC50 (95% CI)
Method in brief: as §3

PC-3 cells = assay: WST-8 cell growth inhibition; assay type: cell-based; conditions: read-out: Cell Growth Inhibition EC50 (95% CI)
Method in brief: as §3

Akt pS473 in C4-2B cells = assay: Western blot of FBS-stimulated Akt pS473; assay type: cell-based; conditions: 5 μM
Method in brief: (§4)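 Cells serum-starved overnight, pretreated with test compound, then given 10% FBS. Lysates made in RIPA buffer with protease inhibitor cocktail, equal protein run on SDS-PAGE and transferred to PVDF. Blocked in 10% nonfat milk 1 hr, primary antibody (Akt pS473) overnight at 4°C, HRP secondary, chemiluminescent detection. Actin used as loading control.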

[8] = tested on: Akt pS473 in C4-2B/MDV-R cells; assay: Western blot of FBS-stimulated Akt pS473; assay type: cell-based; conditions: 5 μM
Method in brief: as §4

C4-2B cells [9] = assay: flow cytometry cell cycle analysis; assay type: cell-based; conditions: 16 h after 10% FBS
Method in brief: (§5)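 Cells serum-starved overnight to synchronise, pretreated 30 min with solvent or test compound, then stimulated with 10% FBS for 16 h. Cells trypsinized, fixed and stained with propidium iodide. Counted on a flow cytometer (FACS) and cell cycle phase distribution calculated. Mean and SEM from at least three repeated experiments.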

C4-2B/MDV-R cells [10] = assay: flow cytometry cell cycle analysis; assay type: cell-based; conditions: 16 h after 10% FBS
Method in brief: as §5

[11] = tested on: cyclin D1, CDK6 and p27^kip1 in C4-2B cells; assay: Western blot of G1 phase proteins; assay type: cell-based; conditions: 5 μM
Method in brief: (§6)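 After overnight serum starvation, cells received a 30-min pretreatment with solvent or test compound (5 μM), were stimulated with 10% FBS and were harvested at several time points. Lysates (RIPA plus protease inhibitors) were immunoblotted on PVDF for cyclin D1, CDK6 and p27kip1, with chemiluminescent detection and actin as loading control.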

[12] = tested on: cyclin D1, CDK6 and p27^kip1 in C4-2B/MDV-R cells; assay: Western blot of G1 phase proteins; assay type: cell-based; conditions: 5 μM
Method in brief: as §6

human p110α/p85α = human p110α/p85α (Homo sapiens, UniProt P42336); assay: Kinase-Glo Plus luminescent kinase assay; assay type: biochemical; conditions: read-out: IC50 p110α; 2 μM ATP, 37°C, 2 h
Chain of human p110α/p85α (P42336 whole entry): as the sequence (P42336 whole entry) above
Chain of human p110α/p85α (P27986 whole entry partner): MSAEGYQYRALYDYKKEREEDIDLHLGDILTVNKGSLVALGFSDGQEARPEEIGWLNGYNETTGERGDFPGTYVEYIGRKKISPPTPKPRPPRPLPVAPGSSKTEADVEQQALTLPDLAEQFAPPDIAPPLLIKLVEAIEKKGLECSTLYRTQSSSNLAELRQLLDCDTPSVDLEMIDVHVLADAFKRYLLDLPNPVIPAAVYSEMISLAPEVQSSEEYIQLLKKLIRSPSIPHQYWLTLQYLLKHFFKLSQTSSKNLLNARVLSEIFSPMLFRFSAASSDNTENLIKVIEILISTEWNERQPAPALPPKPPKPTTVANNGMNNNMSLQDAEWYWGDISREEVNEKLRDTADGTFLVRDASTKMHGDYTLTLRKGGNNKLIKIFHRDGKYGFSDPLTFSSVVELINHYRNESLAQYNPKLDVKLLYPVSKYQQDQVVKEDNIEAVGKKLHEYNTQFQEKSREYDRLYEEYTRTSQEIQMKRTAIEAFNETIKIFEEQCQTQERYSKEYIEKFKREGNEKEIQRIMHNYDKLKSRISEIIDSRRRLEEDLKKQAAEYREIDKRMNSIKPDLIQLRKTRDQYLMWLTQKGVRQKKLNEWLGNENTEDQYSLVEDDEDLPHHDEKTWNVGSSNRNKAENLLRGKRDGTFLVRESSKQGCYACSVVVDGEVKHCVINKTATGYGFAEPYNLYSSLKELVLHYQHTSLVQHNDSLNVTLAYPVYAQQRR

human p110δ/p85α = human p110δ/p85α (Homo sapiens, UniProt O00329); assay: Kinase-Glo Plus luminescent kinase assay; assay type: biochemical; conditions: read-out: IC50 p110δ; 2 μM ATP, 37°C, 2 h
[13] = cell lysate (in vitro), PC-3, compound 5 μM

O=c1[nH]c2ccccc2n1C1CCN(Cc2ccc(-c3nc4cc5[nH]cnc5cc4nc3-c3ccccc3)cc2)CC1 [AKT-i8]
effect on Akt pS473 (Akt pS473 in LNCaP cells): completely abolished | effect on Akt pS473 [1]: retained their full capacity

Cc1cc([C@@H](C)Nc2ccccc2C(=O)O)c2nc(N3CCOCC3)cc(=O)n2c1 [AZD6482]
effect on Akt pS473 (Akt pS473 in LNCaP cells): completely abolished | effect on Akt pS473 [1]: only partially inhibited

C[C@@H](Nc1cc(F)cc(F)c1)c1cc(C(=O)N(C)C)cc2c(=O)cc(N3CCOCC3)oc12 [AZD8186]
effect on Akt pS473 (Akt pS473 in LNCaP cells): completely abolished | effect on Akt pS473 [1]: only partially inhibited

Nc1cc(C(F)(F)F)c(-c2cc(N3CCOCC3)nc(N3CCOCC3)n2)cn1 [BKM120]
effect on Akt pS473 (Akt pS473 in LNCaP cells): completely abolished | effect on Akt pS473 [1]: retained their full capacity

CC(CC(C(N)=O)(c1ccccc1)c1ccccc1)N(C)C (stereo not drawn) [BL139]
solubility (aqueous solubility assay; aqueous): 37400 µg/mL and 99200 µM | ΔTm at 5 µM (p110α; human, 0.75 h, read-out: ΔTm50 p110α): 1.51 °C | ΔTm at 5 µM (p110β [2]; human, 0.75 h, read-out: ΔTm50 p110β): 12.4 °C | ΔTm at 5 µM (p110γ; human, 0.75 h, read-out: ΔTm50 p110γ): 0.84 °C | ΔTm at 5 µM (VPS34; human, 0.75 h, read-out: ΔTm50 VPS34): 0.14 °C | ΔTm50 Akt (Akt [3]): 2.44 °C | ΔTm50 p110β (p110β [4]; 240 min): 5.78 °C | ΔTm50 Akt (Akt [5]): 2.60 °C

Cc1nc(NC(=O)N2CCC[C@H]2C(N)=O)sc1-c1ccnc(C(C)(C)C(F)(F)F)c1 [BYL719]
effect on Akt pS473 (Akt pS473 in LNCaP cells): partial inhibitory effect

Cc1c(Cn2c(C)nc3c(C(=O)O)cc(N4CCOCC4)cc32)cccc1C(F)(F)F [GSK2636771]
EC50 (C4-2B cells [6]; 72 h): 28.9 µM | EC50 (C4-2B/MDV-R cells [7]; 72 h): 42.3 µM | EC50 (22RV1 cells; Homo sapiens, 22Rv1, 72 h): 26.1 µM | EC50 (PC-3 cells; Homo sapiens, PC-3, 72 h): 14.5 µM | effect on Akt pS473 (Akt pS473 in LNCaP cells): partial inhibitory effect | effect on Akt pS473 [1]: lost their inhibitory effect | effect on FBS-stimulated Akt pS473 levels (Akt pS473 in C4-2B cells): abolished | effect on FBS-stimulated Akt pS473 levels [8]: only partially suppressed | cell cycle distribution (G0/G1 and S-phase) (C4-2B cells [9]): significantly increased G0/G1 population accompanied with a large reduction of S-phase cells | cell cycle distribution (G0/G1 and S-phase) (C4-2B/MDV-R cells [10]): significantly increased G0/G1 population accompanied with a large reduction of S-phase cells | CDK6 protein levels [11]: no obvious alteration | FBS-induced increase of cyclin D1 protein levels [11]: largely suppressed | p27^kip1 protein levels [11]: largely elevated | CDK6 protein levels [12]: no obvious alteration | FBS-induced increase of cyclin D1 protein levels [12]: largely suppressed

CNC(=O)c1ccc(N2C(=S)N(c3ccc(C#N)c(C(F)(F)F)c3)C(=O)C2(C)C)cc1F [MDV3100]
effect on FBS-stimulated Akt pS473 levels (Akt pS473 in C4-2B cells): enhanced

Cc1cc(C(C)Nc2ccccc2)c2nc(N3CCOCC3)cc(=O)n2c1 (stereo not drawn) [TGX221]
Aqueous solubility (aqueous solubility assay): < 1.0 mg/ml and <2.74 mM | ΔTm50 p110α (p110α; [13]): 1.57 °C | ΔTm50 p110β (p110β [2]; [13]): 04.02 °C | ΔTm50 p110γ (p110γ; [13]): 0.68 °C | ΔTm50 VPS34 (VPS34; [13]): 0.42 °C | ΔTm50 Akt (Akt [3]): 1.49 °C | ΔTm50 p110β (p110β [4]): 1.72 °C | ΔTm50 Akt (Akt [5]): 1.18 °C | IC50 (human p110α/p85α): 2090 nM | IC50 (human p110δ/p85α): 374 nM | EC50 (C4-2B cells [6]; C4-2B, 3 days): 22.6 µM | EC50 (C4-2B/MDV-R cells [7]; C4-2B/MDV-R, 3 days): 31.3 µM | EC50 (22RV1 cells; 22RV1, 3 days): 17.6 µM | EC50 (PC-3 cells; PC-3, 3 days): 7.43 µM | effect on Akt pS473 (Akt pS473 in LNCaP cells): partial inhibitory effect | effect on Akt pS473 [1]: lost their inhibitory effect | cell cycle distribution (G0/G1 and S-phase) (C4-2B cells [9]): significantly increased G0/G1 population accompanied with a large reduction of S-phase cells | cell cycle distribution (G0/G1 and S-phase) (C4-2B/MDV-R cells [10]): significantly increased G0/G1 population accompanied with a large reduction of S-phase cells
